Results on 45 compounds are retold here after ChEMBL document CHEMBL1132952, “2D QSAR modeling and preliminary database searching for dopamine transporter inhibitors using genetic algorithm variable selection of Molconn Z descriptors” (J Med Chem, 2000).

Experiment [1] addresses Sodium-dependent dopamine transporter (Rattus norvegicus) (UniProt P23977). The experiment in a line: Binding affinity to Dopamine transporter (DAT) using [3H]WIN-35428 at 1 uM. The essentials: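 Rat striatal membranes (male Sprague-Dawley, 200-225 g) in modified Krebs-HEPES buffer, pH 7.4. Each tube held 2.5 mg tissue (original wet weight) and 1.5 nM [3H]WIN 35,428. Membranes were preincubated 5 min with or without 1 μM test compound, in triplicate, then incubated 60 min on ice. Nonspecific binding was taken with 0.1 mM cocaine·HCl. Filtration through BSA-presoaked GF/B filters, scintillation counting.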

Experiment [2] concerns the target Sodium-dependent dopamine transporter (Rattus norvegicus, UniProt P23977).

Chain of Sodium-dependent dopamine transporter (P23977 whole entry): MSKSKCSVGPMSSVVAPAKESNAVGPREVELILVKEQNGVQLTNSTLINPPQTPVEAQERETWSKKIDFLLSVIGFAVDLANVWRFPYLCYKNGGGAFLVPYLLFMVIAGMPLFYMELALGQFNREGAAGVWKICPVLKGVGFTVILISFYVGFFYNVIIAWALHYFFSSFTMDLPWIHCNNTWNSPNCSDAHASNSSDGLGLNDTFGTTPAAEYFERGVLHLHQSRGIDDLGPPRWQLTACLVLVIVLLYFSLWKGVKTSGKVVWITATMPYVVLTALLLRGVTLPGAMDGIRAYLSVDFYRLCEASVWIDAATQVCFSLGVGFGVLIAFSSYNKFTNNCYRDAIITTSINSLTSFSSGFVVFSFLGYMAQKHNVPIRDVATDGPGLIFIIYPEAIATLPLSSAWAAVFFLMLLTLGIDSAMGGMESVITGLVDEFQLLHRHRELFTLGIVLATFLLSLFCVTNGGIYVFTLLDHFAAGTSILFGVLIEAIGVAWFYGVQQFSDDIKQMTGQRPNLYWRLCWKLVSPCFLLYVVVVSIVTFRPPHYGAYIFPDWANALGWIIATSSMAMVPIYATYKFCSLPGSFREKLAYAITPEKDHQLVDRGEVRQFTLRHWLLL
Chain of Sodium-dependent dopamine transporter (Rattus norvegicus) (P23977 whole entry): as above

The compound `CC(CN1CCCC1)OC(=O)C(c1ccccc1)C1C=CCC1` (stereo not given) had a Specific binding in experiment [1] of 49.7%. In turn, `C[C@@H]1CN(CCCn2c3ccccc3c3ccccc32)C[C@H](C)N1` [RIMCAZOLE] gave a Ki in experiment [2] of 0.105 µM. In experiment [2], `CN1C2CCC1[C@@H](/C=C/CO)[C@@H](c1ccccc1)C2` (stereo not given in full) showed a Ki of 0.0162 µM. Compared with the last compound, the Ki is about 6.5-fold lower. In turn, `COc1ccc2c(c1)CN(C)CC2c1ccc(Cl)c(Cl)c1` (stereo not given) [DICLOFENSINE] showed a Ki in experiment [2] of 0.00708 µM. Compared with the last compound, the Ki is about 2.3-fold lower. On the same count and under the same terms, as for `CCC(=O)[C@@H]1C2CCC(C[C@@H]1OC(=O)c1ccccc1)N2C` (stereo not given in full), the figure is 0.309 µM. On the same count and under the same terms, as for `CC(NC(C)(C)C)C(=O)c1cccc(Cl)c1` (stereo not given) [BUPROPION], the figure is 0.372 µM. The same measure, in the same setting: as for `COC(=O)CC(c1ccccc1)C1CCCCN1` (stereo not given), the figure is 0.186 µM; as for `COc1ccc(C(O[C@H]2C[C@H]3CC[C@@H](C2)N3C)c2ccccc2)cc1` (stereo not given in full), 0.0794 µM; as for `COC(=O)/C=C/[C@@H]1C2CCC(C[C@@H]1c1ccccc1)N2C` (stereo not given in full), 0.0219 µM.

As to `COC(=O)C1C2CC[C@H](C[C@@H]1c1ccc(Cl)cc1)N2C` (stereo not given in full), the affinity in experiment [2], expressed as Ki, was 0.002 µM. Compared with the last compound, the Ki is about 11-fold lower. The same measure, in the same setting: as for `CC[C@H]1CC2[C@@H](CC(=O)OC)[C@@H](Cc3ccccc3)CC1N2C` (stereo not given in full), the figure is 0.309 µM; as for `CN1C2CCC1[C@@H](CCC(=O)c1ccccc1)[C@@H](c1ccccc1)C2` (stereo not given in full), 0.0282 µM; as for `c1ccc2sc(C3(N4CCCCC4)CCCCC3)cc2c1`, 0.01 µM. `Clc1ccc(C2NCCNCc3ccccc32)cc1` (stereo not given) displayed a Specific binding in experiment [1] of 54.3%.

In the case of `COC(=O)C[C@@H]1C2C[C@H](C)C(C[C@@H]1Cc1ccccc1)N2C` (stereo not given in full), in experiment [2], the Ki is 0.214 µM.

As for `NC12CCC(c3ccccc3)(CC1)CC2`, in experiment [2], the affinity, expressed as Ki, was 0.0832 µM. Consider `COC(=O)[C@@H]1C2CC[C@H](C[C@@H]1c1ccc(I)cc1)N2C`, for which the affinity in experiment [2], expressed as Ki, was 0.00209 µM. This Ki lies about 40-fold lower than the previous one.

In the case of `COC(=O)/C=C/CC[C@@H]1C2CCC(C[C@@H]1c1ccccc1)N2C` (stereo not given in full), in experiment [2], the Ki is 0.02 µM. In experiment [1], `CCCCN(CCCC)CCC(=O)c1cc(-c2ccccc2)oc1-c1ccccc1` gave a Specific binding of 93.4%. `COC(=O)[C@@H]1C2CC[C@H](C[C@@H]1c1ccc(C)cc1)N2C`: in experiment [2], the Ki was 0.00501 µM. This lies in the single-digit nanomolar range. The same measure, in the same setting: in the case of `CN1[C@@H]2CC[C@H]1C[C@@H](OC(c1ccccc1)c1cccc(C(F)(F)F)c1)C2` (stereo not given in full) it was 0.191 µM. Compound `COC(=O)CC[C@@H]1C2CCC(C[C@@H]1c1ccccc1)N2C` (stereo not given in full) gave a Ki in experiment [2] of 0.0229 µM. As for `O=C1c2ccccc2CC1CN1CCCCC1` (stereo not given), the Specific binding in experiment [1] was found to be 89.9%. Consider `O=C(OCCN1CCOCC1)C1(c2ccccc2)CCCCC1`, for which the inhibitory constant (Ki) in experiment [2] is 5.37 µM.

Regarding `CN1[C@@H]2CC[C@H]1C[C@@H](OC(c1ccccc1)c1ccccc1N)C2` (stereo not given in full) [AMINOBENZTROPINE], the affinity in experiment [2], expressed as Ki, was 1.86 µM. As for `c1ccc(C(CN2CCCCC2)OCc2cccs2)cc1` (stereo not given), the Specific binding in experiment [1] turned out to be 42.1%. On the same count and under the same terms, in the case of `CCOC(=O)N1CCN(Cc2c[nH]c3ccccc23)CC1` it was 88.5%.

The compound `CN1C2CCC1[C@@H](CCCc1ccccc1)[C@@H](c1ccccc1)C2` (stereo not given in full) gave a Ki in experiment [2] of 0.0162 µM. `COc1ccccc1OC(CCN)c1ccccc1` (stereo not given) had a Ki in experiment [2] of 0.562 µM. `CCCC[C@H]1CC2[C@@H](CC(=O)OC)[C@@H](Cc3ccccc3)CC1N2C` (stereo not given in full) had a Ki in experiment [2] of 8.51 µM. Still for that read-out and setting: as for `CC(C)OC(=O)[C@@H]1C2CC[C@H](C[C@@H]1c1ccc(I)cc1)N2C`, the figure is 0.00398 µM. The same measure, in the same setting: as for `CN1C2CCC1[C@@H](CCCO)[C@@H](c1ccccc1)C2` (stereo not given in full), the figure is 0.011 µM; as for `CC(=O)[C@@H]1C2CCC(C[C@@H]1OC(=O)c1ccccc1)N2C` (stereo not given in full), 0.191 µM; as for `COC(=O)[C@@H]1C2CC[C@H](C[C@@H]1c1ccccc1)N2C`, 0.0871 µM. On the same count and under the same terms, as for `COC(=O)CCCC[C@@H]1C2CCC(C[C@@H]1c1ccccc1)N2C` (stereo not given in full), the figure is 0.0302 µM; as for `CN1[C@@H]2CC[C@H]1C[C@@H](OC(c1ccccc1)c1ccc(Cl)c(Cl)c1)C2` (stereo not given in full), 0.0214 µM. `CC(C(OC(=O)C1c2ccccc2-c2ccccc21)c1ccccc1)N(C)C` (stereo not given) returned a Specific binding in experiment [1] of 19%. Regarding `CN1CCC(OC(c2ccccc2)c2ccc(Cl)cc2)C1` (stereo not given), in experiment [1], the Specific binding came to 8.43%. Take `CN(C)C/C=C(\c1cccnc1)c1cccc(Br)c1`: in experiment [2], the affinity corresponds to a Ki of 11.2 µM. Still for that read-out and setting: as for `CCCN1CCCC(c2ccc(O)cc2)C1` (stereo not given), the figure is 0.562 µM. In turn, `COc1cc(NCCN(CC(C)C)CC(C)C)c2ncccc2c1` showed a Specific binding in experiment [1] of 81.6%.

`CCC[C@H]1CC2[C@@H](CC(=O)OC)[C@@H](Cc3ccccc3)CC1N2C` (stereo not given in full) gave a Ki in experiment [2] of 4.17 µM. That is a single-digit micromolar value. Still for that read-out and setting: in the case of `COC(=O)C[C@@H]1C2C[C@H](Cc3ccccc3)C(C[C@@H]1Cc1ccccc1)N2C` (stereo not given in full) it was 3.09 µM. In the case of `O=C1N2CCNc3ccccc3C(c3ccccc3)N1CC2` (stereo not given), the Specific binding in experiment [1] was 55.8%.

Compound `c1ccc2c(CN3CCOCC3)c[nH]c2c1` showed a Specific binding in experiment [1] of 88.1%.
